ChEMBL document CHEMBL1140082, “Design, synthesis, and biological evaluation of potent c-Met inhibitors” (J Med Chem, 2008)
Blank lines part the entries; values can stand above or below the compound they belong to.

Tests used:
[1] = Inhibition of FGFRK
[2] = biological target: Vascular endothelial growth factor receptor 1 (Homo sapiens, UniProt P17948); experiment: Inhibition of Flt1 kinase
[3] = biological target: Mitogen-activated protein kinase 9 (Homo sapiens, UniProt P45984); experiment: Inhibition of JNK2
[4] = biological target: cAMP-dependent protein kinase catalytic subunit alpha (Homo sapiens, UniProt P17612); experiment: Inhibition of PKAalpha
[5] = biological target: Mitogen-activated protein kinase 3 (Homo sapiens, UniProt P27361); experiment: Inhibition of ERK1
[6] = biological target: Hepatocyte growth factor receptor (Homo sapiens, UniProt P08581); experiment: Inhibition of cMet by HTRF assay
[7] = biological target: Vascular endothelial growth factor receptor 2 (Homo sapiens, UniProt P35968); experiment: Inhibition of phosphorylated KDR by HTRF assay
Procedure, shortened: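 HTRF assay against KDR kinase with 10-point serial dilution. ATP at two-thirds of the experimentally determined Km (Eadie-Hofstee and Lineweaver-Burke). Ki derived from the IC50.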

[8] = Bioavailability in iv dosed rat; type: ADME, organism-based; conditions: in vivo
[9] = biological target: Tyrosine-protein kinase Lck (Homo sapiens, UniProt P06239); experiment: Inhibition of LCK
[10] = Half life in iv dosed rat; type: ADME, organism-based; conditions: in vivo
Mus musculus = experiment: Inhibition of human recombinant HGF-induced cMet phosphorylation in po or ip dosed BALB/c mouse liver after 2 hrs
[11] = Volume of distribution in iv dosed rat; type: ADME, organism-based; conditions: in vivo
[12] = biological target: Cyclin-dependent kinase 5 (Homo sapiens, UniProt Q00535); experiment: Inhibition of CDK5
[13] = biological target: Ribosomal protein S6 kinase alpha-5 (Homo sapiens, UniProt O75582); experiment: Inhibition of MSK1
[14] = biological target: Macrophage colony-stimulating factor 1 receptor (Homo sapiens, UniProt P07333); experiment: Inhibition of cFMS kinase
[15] = biological target: Fibroblast growth factor receptor 2 (Homo sapiens, UniProt P21802); experiment: Inhibition of FGFRK2
[16] = Inhibition of IGFR
[17] = biological target: Tyrosine-protein kinase BTK (Homo sapiens, UniProt Q06187); experiment: Inhibition of BTK
Angiopoietin-1 receptor = Angiopoietin-1 receptor (Homo sapiens, UniProt Q02763); experiment: Inhibition of Tie2 kinase
[18] = biological target: Ribosomal protein S6 kinase beta-1 (Homo sapiens, UniProt P23443); experiment: Inhibition of P70S6
[19] = biological target: Vascular endothelial growth factor receptor 3 (Homo sapiens, UniProt P35916); experiment: Inhibition of Flt4 kinase
[20] = biological target: T1, Tyrosine-protein kinase JAK3 (Homo sapiens, UniProt P52333); experiment: Inhibition of JAK3
T1 sequence (P52333 whole entry): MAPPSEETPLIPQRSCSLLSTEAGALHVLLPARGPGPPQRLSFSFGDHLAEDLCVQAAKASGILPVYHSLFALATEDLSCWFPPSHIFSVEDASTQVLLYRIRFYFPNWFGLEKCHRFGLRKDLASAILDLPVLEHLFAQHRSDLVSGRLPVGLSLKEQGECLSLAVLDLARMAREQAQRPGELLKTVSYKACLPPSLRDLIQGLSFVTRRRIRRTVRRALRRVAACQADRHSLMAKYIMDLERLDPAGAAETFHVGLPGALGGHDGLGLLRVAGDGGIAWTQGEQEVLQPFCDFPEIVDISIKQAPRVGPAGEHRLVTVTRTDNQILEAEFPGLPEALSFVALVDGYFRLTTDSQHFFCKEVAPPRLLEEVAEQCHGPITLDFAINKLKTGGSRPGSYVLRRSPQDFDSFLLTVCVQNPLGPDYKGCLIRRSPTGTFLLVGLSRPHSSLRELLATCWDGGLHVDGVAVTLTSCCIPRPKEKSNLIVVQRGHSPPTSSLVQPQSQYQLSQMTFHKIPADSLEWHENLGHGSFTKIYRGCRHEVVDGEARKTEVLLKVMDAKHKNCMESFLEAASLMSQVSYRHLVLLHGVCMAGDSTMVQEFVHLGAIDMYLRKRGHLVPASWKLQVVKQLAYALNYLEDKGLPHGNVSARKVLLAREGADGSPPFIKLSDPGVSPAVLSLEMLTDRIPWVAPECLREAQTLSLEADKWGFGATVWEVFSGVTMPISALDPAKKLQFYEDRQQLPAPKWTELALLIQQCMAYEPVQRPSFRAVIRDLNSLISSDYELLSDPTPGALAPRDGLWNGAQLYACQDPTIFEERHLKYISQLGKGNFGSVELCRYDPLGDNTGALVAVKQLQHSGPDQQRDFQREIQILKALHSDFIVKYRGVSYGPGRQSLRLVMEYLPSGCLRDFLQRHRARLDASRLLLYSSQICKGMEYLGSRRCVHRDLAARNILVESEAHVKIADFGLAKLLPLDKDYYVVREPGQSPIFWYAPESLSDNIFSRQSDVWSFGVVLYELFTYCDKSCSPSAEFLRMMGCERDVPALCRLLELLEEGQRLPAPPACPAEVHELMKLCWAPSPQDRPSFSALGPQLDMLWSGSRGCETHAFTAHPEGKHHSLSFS

[21] = biological target: Serine/threonine-protein kinase pim-2 (Homo sapiens, UniProt Q9P1W9); experiment: Inhibition of PIM2 kinase
[22] = biological target: Macrophage-stimulating protein receptor (Homo sapiens, UniProt Q04912); experiment: Inhibition of phosphorylated RON
[23] = biological target: Tyrosine-protein kinase JAK2 (Homo sapiens, UniProt O60674); experiment: Inhibition of JAK2
[24] = Clearance in iv dosed rat; type: ADME, organism-based; conditions: in vivo
[25] = Inhibition of P38 kinase
Aurora kinase A = biological target: T2, Aurora kinase A (Homo sapiens, UniProt O14965); experiment: Inhibition of Aurora2
T2 sequence (O14965 whole entry): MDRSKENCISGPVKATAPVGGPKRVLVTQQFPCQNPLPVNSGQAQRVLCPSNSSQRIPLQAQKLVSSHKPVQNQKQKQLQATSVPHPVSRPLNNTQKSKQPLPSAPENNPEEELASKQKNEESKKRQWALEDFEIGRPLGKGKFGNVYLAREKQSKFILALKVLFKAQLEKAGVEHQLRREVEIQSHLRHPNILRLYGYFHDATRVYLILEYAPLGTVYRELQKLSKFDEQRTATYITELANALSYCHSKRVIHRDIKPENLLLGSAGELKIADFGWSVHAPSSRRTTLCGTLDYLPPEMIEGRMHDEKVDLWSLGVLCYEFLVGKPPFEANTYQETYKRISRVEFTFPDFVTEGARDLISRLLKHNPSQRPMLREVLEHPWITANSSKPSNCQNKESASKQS

[26] = biological target: Tyrosine-protein kinase ZAP-70 (Homo sapiens, UniProt P43403); experiment: Inhibition of ZAP70
[27] = biological target: RAC-alpha serine/threonine-protein kinase (Homo sapiens, UniProt P31749); experiment: Inhibition of PKBalpha
[28] = biological target: Serine/threonine-protein kinase pim-1 (Homo sapiens, UniProt P11309); experiment: Inhibition of PIM1 kinase
[29] = Selectivity of cMet over Tie2 kinase
[30] = Selectivity of cMet over P70S6
[31] = Selectivity of cMet over P38
[32] = Selectivity of cMet over EGFR
[33] = Selectivity of cMet over MSK1
[34] = Selectivity of cMet over PKAalpha
[35] = Selectivity of cMet over FGFRK2
[36] = Selectivity of cMet over Aurora2
[37] = Selectivity of cMet over Flt2
[38] = Selectivity of cMet over Flt1
[39] = Selectivity of cMet over PKBalpha
[40] = Selectivity of cMet over LCK
[41] = Selectivity of cMet over FGFRK
[42] = Selectivity of cMet over PIM2
[43] = Selectivity of cMet over JNK2
[44] = Selectivity of cMet over ZAP70
[45] = Selectivity of cMet over PIM1
[46] = Selectivity of cMet over cFMS kinase
[47] = Selectivity of cMet over ERK1
[48] = biological target: Hepatocyte growth factor receptor c-Met (Mus musculus) (UniProt P16056); experiment: Inhibition of human recombinant HGF-mediated cMet phosphorylation in mouse CT26 cells
[49] = Selectivity of cMet over BTK
[50] = Selectivity of cMet over JAK2
[51] = Selectivity of cMet over CDK5
[52] = Selectivity of cMet over JAK3

Chain of Tyrosine-protein kinase BTK (Q06187 whole entry): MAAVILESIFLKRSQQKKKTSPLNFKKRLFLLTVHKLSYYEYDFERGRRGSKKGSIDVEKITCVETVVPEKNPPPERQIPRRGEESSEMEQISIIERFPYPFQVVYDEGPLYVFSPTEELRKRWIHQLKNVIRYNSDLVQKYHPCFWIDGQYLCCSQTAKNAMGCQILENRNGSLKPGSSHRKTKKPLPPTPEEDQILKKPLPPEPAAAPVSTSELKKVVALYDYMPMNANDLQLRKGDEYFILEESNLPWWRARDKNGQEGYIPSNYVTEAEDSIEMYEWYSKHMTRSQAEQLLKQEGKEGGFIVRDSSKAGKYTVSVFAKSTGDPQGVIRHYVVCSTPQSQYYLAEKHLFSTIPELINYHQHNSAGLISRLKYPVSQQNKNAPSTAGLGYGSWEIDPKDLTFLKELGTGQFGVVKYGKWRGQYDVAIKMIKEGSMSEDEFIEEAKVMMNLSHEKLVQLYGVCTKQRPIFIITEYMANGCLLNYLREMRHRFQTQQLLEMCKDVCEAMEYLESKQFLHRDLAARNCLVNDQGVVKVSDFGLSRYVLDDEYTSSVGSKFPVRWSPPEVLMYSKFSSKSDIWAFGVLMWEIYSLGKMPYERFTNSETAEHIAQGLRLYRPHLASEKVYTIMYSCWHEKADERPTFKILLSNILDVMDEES
Chain of Ribosomal protein S6 kinase beta-1 (P23443 whole entry): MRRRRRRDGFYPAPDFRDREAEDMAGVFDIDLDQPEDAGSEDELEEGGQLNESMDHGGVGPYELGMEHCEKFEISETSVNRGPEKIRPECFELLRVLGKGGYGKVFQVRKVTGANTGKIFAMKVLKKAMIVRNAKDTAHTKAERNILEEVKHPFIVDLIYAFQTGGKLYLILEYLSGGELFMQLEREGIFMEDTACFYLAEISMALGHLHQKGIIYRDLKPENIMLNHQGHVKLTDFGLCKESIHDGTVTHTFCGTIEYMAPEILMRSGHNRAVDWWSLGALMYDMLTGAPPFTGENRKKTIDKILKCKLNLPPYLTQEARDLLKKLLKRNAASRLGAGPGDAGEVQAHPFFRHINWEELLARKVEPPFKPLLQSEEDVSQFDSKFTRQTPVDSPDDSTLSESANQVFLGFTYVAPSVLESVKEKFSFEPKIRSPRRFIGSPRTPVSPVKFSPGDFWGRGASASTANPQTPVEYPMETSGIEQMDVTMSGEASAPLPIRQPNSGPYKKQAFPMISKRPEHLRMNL
Chain of Ribosomal protein S6 kinase alpha-5 (O75582 whole entry): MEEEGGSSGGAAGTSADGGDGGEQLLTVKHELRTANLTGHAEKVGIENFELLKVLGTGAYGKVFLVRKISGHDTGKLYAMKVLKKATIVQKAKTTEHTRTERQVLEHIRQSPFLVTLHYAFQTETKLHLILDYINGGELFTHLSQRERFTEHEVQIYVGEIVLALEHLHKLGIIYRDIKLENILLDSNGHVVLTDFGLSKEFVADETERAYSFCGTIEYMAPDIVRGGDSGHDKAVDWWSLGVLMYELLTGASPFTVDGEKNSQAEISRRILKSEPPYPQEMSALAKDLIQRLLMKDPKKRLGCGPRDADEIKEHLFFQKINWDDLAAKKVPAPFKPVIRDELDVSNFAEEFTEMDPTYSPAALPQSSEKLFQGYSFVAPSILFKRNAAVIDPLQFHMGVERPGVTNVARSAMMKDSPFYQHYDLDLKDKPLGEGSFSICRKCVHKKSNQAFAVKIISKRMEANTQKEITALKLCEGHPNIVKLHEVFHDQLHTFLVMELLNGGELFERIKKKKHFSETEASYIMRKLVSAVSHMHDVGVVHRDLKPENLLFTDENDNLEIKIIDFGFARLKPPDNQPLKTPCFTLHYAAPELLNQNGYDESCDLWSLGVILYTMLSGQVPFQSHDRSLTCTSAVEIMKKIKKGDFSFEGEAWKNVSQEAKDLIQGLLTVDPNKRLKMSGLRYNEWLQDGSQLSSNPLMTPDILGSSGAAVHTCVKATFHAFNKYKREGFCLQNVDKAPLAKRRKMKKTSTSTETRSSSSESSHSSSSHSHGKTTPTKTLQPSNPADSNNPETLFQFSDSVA
Chain of Angiopoietin-1 receptor (Q02763 whole entry): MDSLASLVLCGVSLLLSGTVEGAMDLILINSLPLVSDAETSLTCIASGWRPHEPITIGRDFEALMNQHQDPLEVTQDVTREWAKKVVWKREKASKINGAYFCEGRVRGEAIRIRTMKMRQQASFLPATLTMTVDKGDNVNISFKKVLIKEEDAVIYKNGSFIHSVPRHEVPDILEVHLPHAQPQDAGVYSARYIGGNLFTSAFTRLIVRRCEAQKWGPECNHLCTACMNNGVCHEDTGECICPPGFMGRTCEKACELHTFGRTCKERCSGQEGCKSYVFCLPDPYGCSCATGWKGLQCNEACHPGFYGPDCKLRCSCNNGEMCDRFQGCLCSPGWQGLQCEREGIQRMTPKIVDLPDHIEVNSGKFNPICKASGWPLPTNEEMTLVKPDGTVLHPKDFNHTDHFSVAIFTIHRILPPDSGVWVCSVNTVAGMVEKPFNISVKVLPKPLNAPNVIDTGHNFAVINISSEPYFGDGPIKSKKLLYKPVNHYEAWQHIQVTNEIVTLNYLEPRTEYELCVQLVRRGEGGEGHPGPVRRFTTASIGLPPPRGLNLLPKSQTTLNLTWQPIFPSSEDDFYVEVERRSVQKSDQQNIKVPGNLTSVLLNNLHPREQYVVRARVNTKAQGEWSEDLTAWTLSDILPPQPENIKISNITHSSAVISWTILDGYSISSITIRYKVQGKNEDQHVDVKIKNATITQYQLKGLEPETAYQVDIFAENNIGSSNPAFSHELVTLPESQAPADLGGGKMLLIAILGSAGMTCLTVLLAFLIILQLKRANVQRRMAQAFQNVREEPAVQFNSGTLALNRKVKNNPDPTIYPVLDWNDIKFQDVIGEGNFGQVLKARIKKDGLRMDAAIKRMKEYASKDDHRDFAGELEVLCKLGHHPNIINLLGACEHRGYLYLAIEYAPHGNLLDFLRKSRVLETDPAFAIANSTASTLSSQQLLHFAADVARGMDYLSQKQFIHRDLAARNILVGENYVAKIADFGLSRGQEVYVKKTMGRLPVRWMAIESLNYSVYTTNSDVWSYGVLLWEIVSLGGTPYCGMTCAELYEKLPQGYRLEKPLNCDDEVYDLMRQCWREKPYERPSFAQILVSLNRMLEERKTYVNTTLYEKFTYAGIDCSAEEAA
Chain of Vascular endothelial growth factor receptor 2 (P35968 whole entry): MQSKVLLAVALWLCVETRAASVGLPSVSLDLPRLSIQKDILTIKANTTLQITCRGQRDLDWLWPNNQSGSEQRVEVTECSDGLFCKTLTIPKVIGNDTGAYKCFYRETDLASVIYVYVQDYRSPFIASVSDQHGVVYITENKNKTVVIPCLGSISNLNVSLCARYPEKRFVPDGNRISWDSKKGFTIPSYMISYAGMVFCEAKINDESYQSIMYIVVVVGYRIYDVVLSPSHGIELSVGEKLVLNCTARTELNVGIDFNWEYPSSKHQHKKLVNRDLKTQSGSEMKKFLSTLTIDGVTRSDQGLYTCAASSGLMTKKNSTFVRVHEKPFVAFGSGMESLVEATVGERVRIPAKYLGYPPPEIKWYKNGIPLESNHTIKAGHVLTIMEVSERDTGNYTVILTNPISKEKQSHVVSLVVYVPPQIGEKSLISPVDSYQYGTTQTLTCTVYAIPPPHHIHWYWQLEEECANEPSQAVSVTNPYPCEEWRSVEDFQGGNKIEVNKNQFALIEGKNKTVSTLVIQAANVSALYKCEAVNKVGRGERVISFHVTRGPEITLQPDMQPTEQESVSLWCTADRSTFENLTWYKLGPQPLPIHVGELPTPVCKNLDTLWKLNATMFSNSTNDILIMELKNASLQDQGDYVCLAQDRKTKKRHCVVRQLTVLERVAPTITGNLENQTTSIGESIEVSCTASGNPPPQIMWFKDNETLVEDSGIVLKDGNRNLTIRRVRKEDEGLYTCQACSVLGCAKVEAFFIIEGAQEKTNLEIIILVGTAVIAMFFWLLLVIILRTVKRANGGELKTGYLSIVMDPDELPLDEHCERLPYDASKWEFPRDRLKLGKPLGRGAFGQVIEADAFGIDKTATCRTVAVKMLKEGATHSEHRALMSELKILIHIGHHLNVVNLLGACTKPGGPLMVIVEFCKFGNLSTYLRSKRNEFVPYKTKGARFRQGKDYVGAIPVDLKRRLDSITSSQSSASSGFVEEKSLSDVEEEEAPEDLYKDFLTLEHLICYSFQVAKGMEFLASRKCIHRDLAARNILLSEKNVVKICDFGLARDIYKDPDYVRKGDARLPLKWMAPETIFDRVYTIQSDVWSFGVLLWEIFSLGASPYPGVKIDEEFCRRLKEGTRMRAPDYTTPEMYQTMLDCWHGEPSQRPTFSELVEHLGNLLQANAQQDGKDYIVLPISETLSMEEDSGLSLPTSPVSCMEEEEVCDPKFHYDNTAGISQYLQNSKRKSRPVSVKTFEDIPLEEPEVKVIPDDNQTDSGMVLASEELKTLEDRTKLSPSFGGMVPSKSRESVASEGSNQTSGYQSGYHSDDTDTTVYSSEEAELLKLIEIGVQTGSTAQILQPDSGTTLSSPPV
Chain of Mitogen-activated protein kinase 9 (P45984 whole entry): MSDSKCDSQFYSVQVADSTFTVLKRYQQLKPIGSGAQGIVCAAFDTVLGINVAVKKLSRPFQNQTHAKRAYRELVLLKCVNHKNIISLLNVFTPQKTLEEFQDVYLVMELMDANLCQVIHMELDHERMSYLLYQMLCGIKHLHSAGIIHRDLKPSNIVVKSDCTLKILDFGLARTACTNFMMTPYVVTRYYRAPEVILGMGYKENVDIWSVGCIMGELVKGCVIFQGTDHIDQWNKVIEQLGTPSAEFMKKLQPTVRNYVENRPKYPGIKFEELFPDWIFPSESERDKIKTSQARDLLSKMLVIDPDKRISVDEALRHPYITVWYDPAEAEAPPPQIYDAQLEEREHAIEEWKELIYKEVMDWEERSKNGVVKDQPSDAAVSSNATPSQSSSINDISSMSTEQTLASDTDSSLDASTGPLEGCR

- IC50 [1]: > 1000 nM
- IC50 [2]: > 1000 nM
- IC50 [3]: > 100 µM
- IC50 [4]: > 100 µM
- IC50 [5]: > 100 µM
- Ki [6]: 8.9 nM
- Ki [7]: 422 nM
- bioavailability [8]: 100%
- IC50 [9]: 8 nM
- half-life [10]: 144 min
- Vd [11]: 3.4 L/kg
- IC50 [12]: > 100 µM
- IC50 [13]: > 100 µM
- IC50 [14]: 37 nM
- IC50 [15]: > 1000 nM
- Ki [16]: 1450 nM
- IC50 [17]: 19 nM
- IC50 (Angiopoietin-1 receptor): 285 nM
- IC50 [18]: 10 µM
- IC50 [19]: 120 nM
- IC50 [20]: > 8.3 µM
- IC50 [21]: > 25 µM
- Ki [22]: 195 nM
- IC50 [23]: > 25 µM
- clearance [24]: 9.33 mL/min/kg
- IC50 [25]: > 25 µM
- IC50 (Aurora kinase A): 116 nM
- IC50 [26]: > 5.4 µM
- IC50 [27]: > 100 µM
- IC50 [28]: > 30 µM
SMILES: COc1cc2c(Oc3ccc(-c4cnc(Cc5ccccc5)n(C)c4=O)cc3F)ccnc2cc1OCCCN1CCOCC1
- ED90 (Mus musculus): 100 mg/kg

- IC50 [1]: 1300 nM
- Selectivity ratio [29]: > 100
- Selectivity ratio [30]: > 100
- IC50 [3]: 4.7 µM
- Selectivity ratio [31]: > 100
- Selectivity ratio [32]: > 100
- Selectivity ratio [33]: > 100
- IC50 [4]: > 25 µM
- Selectivity ratio [34]: > 100
- Selectivity ratio [35]: > 100
- IC50 [5]: > 100 µM
- Ki [6]: 3.4 nM
- Selectivity ratio [36]: > 100
- Selectivity ratio [37]: > 100
- Selectivity ratio [38]: > 100
- Ki [7]: 83 nM
- Selectivity ratio [39]: > 100
- Selectivity ratio [40]: < 10
- bioavailability [8]: 48%
- IC50 [9]: 33 nM
- half-life [10]: 144 min
- Selectivity ratio [41]: > 100
- Selectivity ratio [42]: > 100
- Vd [11]: 3.4 L/kg
- Selectivity ratio [43]: > 100
- IC50 [12]: > 100 µM
- Selectivity ratio [44]: > 100
- IC50 [13]: 52 µM
- Selectivity ratio [45]: > 100
- Ki [16]: 51 nM
- IC50 [17]: 126 nM
- Selectivity ratio [46]: < 10
- IC50 (Angiopoietin-1 receptor): 221 nM
- Selectivity ratio [47]: > 100
- IC50 [18]: 65 µM
- IC50 [48]: 59 nM
- IC50 [20]: > 25 µM
- Selectivity ratio [49]: < 10
- Selectivity ratio [50]: > 100
- IC50 [21]: > 25 µM
- Selectivity ratio [51]: > 100
- Selectivity ratio [52]: > 100
- Ki [22]: 1.3 nM
- clearance [24]: 9.33 mL/min/kg
- IC50 [25]: > 100 µM
- IC50 (Aurora kinase A): 426 nM
- IC50 [27]: > 100 µM
- IC50 [28]: 7.8 µM
SMILES: COc1cc2c(Oc3ccc(-c4cnc(Nc5ccc(F)cc5)n(C)c4=O)nc3)ccnc2cc1OCCCN1CCOCC1
- ED90 (Mus musculus): 30 mg/kg

- Ki [6]: 21 nM
SMILES: CCN1CCN(CCCOc2cc3nccc(Oc4ccc(-c5cnc(Cc6ccccc6)n(C)c5=O)cc4F)c3cc2OC)CC1

- Ki [6]: 38 nM
SMILES: COc1cc2nccc(Oc3ccc(-c4cnc(Nc5cccc(F)c5)n(C)c4=O)cc3F)c2cc1OC

- IC50 [1]: > 25000 nM
- IC50 [2]: 45 nM
- IC50 [3]: > 100 µM
- IC50 [4]: > 100 µM
- IC50 [5]: > 100 µM
- Ki [6]: 4.9 nM
- Ki [7]: 139 nM
- bioavailability [8]: 34%
- IC50 [9]: < 4 nM
- half-life [10]: 144 min
- Vd [11]: 3.4 L/kg
- IC50 [13]: > 100 µM
- IC50 [15]: 140 nM
- Ki [16]: 22 nM
- IC50 [17]: 27 nM
- IC50 (Angiopoietin-1 receptor): 26 nM
- IC50 [18]: 5.7 µM
- IC50 [19]: 5 nM
- IC50 [48]: 82 nM
- IC50 [20]: > 1 µM
- Ki [22]: 28 nM
- IC50 [23]: 3.4 µM
- clearance [24]: 9.33 mL/min/kg
- IC50 [25]: 3.6 µM
- IC50 (Aurora kinase A): > 200 nM
- IC50 [26]: > 8.3 µM
- IC50 [27]: > 100 µM
SMILES: COc1cc2c(Oc3ccc(-c4cnc(Nc5ccc(F)cc5)n(C)c4=O)cc3F)ccnc2cc1OCCCN1CCOCC1
- ED90 (Mus musculus): 30 mg/kg

- Ki [7]: > 1300 nM
- Ki [16]: 1030 nM
SMILES: COc1cc2nccc(Oc3ccc(-c4cnc(Cc5ccccc5)n(C)c4=O)cc3F)c2cc1OC
